{
  "source": "ChEMBL document CHEMBL4028909",
  "about": "“Discovery of an Orally Bioavailable Benzofuran Analogue That Serves as a β-Amyloid Aggregation Inhibitor for the Potential Treatment of Alzheimer's Disease” (J Med Chem, 2018)",
  "key": {"[1]": {"test": "Oral bioavailability in mouse at 10 mg/kg", "format": "ADME, organism-based", "details": "in vivo", "in_short": "(§1)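 Mice received a single dose of 3 mg/kg i.v. or 3, 10 or 30 mg/kg orally. Plasma concentration-time profiles were analysed for AUC from zero to infinity and to the last measured time (hr*ng/mL), Cmax (ng/mL, C0 after i.v.), Tmax and terminal half-life (hr), and oral bioavailability (%).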"}, "Rhesus monkey": {"test_system": "Rhesus monkey", "test": "Volume of distribution at steady state in po dosed monkey", "format": "ADME, organism-based, Macaca mulatta", "details": "in vivo"}, "[2]": {"test": "Tmax in mouse at 3 mg/kg, po", "format": "ADME, organism-based", "details": "in vivo", "in_short": "(§2)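 Mouse pharmacokinetics: single i.v. dose of 3 mg/kg, or oral doses of 3, 10 and 30 mg/kg. Plasma concentration–time curves gave T1/2 (terminal, hr), Tmax (hr), Cmax, AUC and bioavailability (%).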"}, "[3]": {"test": "Terminal half life in mouse at 10 mg/kg, po", "format": "ADME, organism-based", "details": "in vivo, read-out: beta t1/2 (converted)", "in_short": "as §2"}, "Mus musculus [4]": {"test_system": "Mus musculus", "test": "Reversal of cognitive deficit in double APP/PS1 transgenic Alzheimer's disease mouse model assessed as increase in spatial memory function by measuring spontaneous alternation at 100 mg/kg, po qd administered for 8 weeks by Y maze test (reference value: 52.64 +/- 4.15%)", "format": "functional", "in_short": "(§3)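 APP/PS1 double transgenic mice, 29 weeks old, dosed orally once daily at 30 or 100 mg/kg for eight weeks. Y-maze spontaneous alternation (%) was then measured against vehicle-treated mice, and mice were watched for apparent toxicity.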"}, "[5]": {"test": "Oral bioavailability in rat", "format": "ADME, organism-based", "details": "in vivo"}, "[6]": {"test": "Half-life in po dosed rat", "details": "in vivo"}, "Mus musculus [7]": {"test_system": "Mus musculus", "test": "Volume of distribution at steady state in po ICR mouse", "format": "ADME, organism-based", "details": "in vivo"}, "[8]": {"test": "Clearance in iv dosed rat", "format": "ADME, organism-based", "details": "in vivo"}, "[9]": {"test": "Half-life in po dosed ICR mouse", "details": "in vivo"}, "[10]": {"test": "Ratio of AUC in ICR mouse brain to AUC in ICR mouse plasma at 10 mg/kg, po measured at 1 hr", "format": "ADME, organism-based", "details": "read-out: Ratio AUC", "in_short": "(§4)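 ICR mice (n=3) given a single oral dose of 10 mg/kg. Brain and plasma were sampled over nine hours, at 0.333, 1, 3, 6 and 9 h. Kp was calculated as AUC_brain/AUC_plasma.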"}, "Mus musculus [11]": {"test_system": "Mus musculus", "test": "Reversal of cognitive deficit in amyloid beta (1 to 42)-treated Alzheimer's disease ICR mouse model assessed as increase in spatial memory function by measuring spontaneous alternation at 1 mg/kg, po administered for 3 consecutive days by Y maze test relative to control", "format": "functional", "in_short": "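Acute AD model: preformed Aβ aggregates injected directly into the brains of normal mice to induce acute neurotoxicity. Compound given orally for three consecutive days, then the Y-maze was run. Read-out is percentage of spontaneous alternation, compared against normal and vehicle-treated mice.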"}, "[12]": {"test": "Ratio of AUC in ICR mouse brain to AUC in ICR mouse plasma at 10 mg/kg, po measured at 3 hrs", "format": "ADME, organism-based", "details": "read-out: Ratio AUC", "in_short": "as §4"}, "Cytochrome P450 1A2": {"target": "T1, Cytochrome P450 1A2 (Homo sapiens, UniProt P05177)", "T1 sequence (P05177 whole entry)": "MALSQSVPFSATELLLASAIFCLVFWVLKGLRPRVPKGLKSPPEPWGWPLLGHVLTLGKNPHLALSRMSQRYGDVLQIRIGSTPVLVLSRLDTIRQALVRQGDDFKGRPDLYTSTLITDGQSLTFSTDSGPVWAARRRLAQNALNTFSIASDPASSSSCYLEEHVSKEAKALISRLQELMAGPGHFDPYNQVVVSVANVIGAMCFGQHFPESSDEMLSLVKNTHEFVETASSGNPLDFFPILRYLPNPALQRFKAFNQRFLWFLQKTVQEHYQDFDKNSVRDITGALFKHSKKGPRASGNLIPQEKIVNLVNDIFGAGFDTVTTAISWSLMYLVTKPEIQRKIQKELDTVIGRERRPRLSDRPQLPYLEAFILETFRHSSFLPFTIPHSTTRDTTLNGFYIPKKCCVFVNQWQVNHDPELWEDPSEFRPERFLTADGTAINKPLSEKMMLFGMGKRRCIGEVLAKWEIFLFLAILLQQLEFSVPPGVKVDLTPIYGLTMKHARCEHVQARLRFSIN", "test": "Inhibition of CYP1A2 in human liver microsomes preincubated for 5 mins followed by addition of NADPH generating system measured after 20 mins by LC-MS/MS analysis", "format": "ADME", "in_short": "(§5)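 Inhibition of each CYP isozyme (1A2, 2A6, 2C8, 2C9, 2C19, 2D6, 3A4) was measured in human liver microsomes. IC50 values were reported in μM.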"}, "Rattus norvegicus": {"test_system": "Rattus norvegicus", "test": "Volume of distribution at steady state in po dosed rat", "format": "ADME, organism-based", "details": "in vivo"}, "Mus musculus [13]": {"test_system": "Mus musculus", "test": "Toxicity in double APP/PS1 transgenic Alzheimer's disease mouse model at 30 to 100 mg/kg, po qd administered for 8 weeks", "format": "organism-based", "details": "in vivo, 1344 h", "in_short": "as §3"}, "Cytochrome P450 2C19": {"target": "Cytochrome P450 2C19 (Homo sapiens, UniProt P33261)", "sequence (P33261 whole entry)": "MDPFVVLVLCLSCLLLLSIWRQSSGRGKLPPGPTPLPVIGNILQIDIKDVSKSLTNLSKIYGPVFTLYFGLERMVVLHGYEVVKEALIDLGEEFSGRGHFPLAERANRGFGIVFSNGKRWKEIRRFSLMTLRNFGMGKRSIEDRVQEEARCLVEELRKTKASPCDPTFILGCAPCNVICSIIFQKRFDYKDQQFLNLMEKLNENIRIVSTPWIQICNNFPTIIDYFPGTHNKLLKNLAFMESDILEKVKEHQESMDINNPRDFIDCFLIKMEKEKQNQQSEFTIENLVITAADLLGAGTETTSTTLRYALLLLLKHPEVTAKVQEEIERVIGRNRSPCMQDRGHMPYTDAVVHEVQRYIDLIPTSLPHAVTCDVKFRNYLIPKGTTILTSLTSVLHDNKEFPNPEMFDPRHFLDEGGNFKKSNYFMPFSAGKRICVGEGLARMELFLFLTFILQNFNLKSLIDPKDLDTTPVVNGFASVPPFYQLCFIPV", "test": "Inhibition of CYP2C19 in human liver microsomes preincubated for 5 mins followed by addition of NADPH generating system measured after 20 mins by LC-MS/MS analysis", "format": "ADME", "in_short": "as §5"}, "[14]": {"test": "Oral bioavailability in ICR mouse", "format": "ADME, organism-based", "details": "in vivo"}, "[15]": {"test": "Cmax in mouse at 30 mg/kg, po", "format": "ADME, organism-based", "parameters": "dose 30 mg/kg, route oral", "details": "in vivo", "in_short": "as §1"}, "[16]": {"target": "Amyloid-beta precursor protein (Homo sapiens) (UniProt P05067)", "sequence (P05067 whole entry)": "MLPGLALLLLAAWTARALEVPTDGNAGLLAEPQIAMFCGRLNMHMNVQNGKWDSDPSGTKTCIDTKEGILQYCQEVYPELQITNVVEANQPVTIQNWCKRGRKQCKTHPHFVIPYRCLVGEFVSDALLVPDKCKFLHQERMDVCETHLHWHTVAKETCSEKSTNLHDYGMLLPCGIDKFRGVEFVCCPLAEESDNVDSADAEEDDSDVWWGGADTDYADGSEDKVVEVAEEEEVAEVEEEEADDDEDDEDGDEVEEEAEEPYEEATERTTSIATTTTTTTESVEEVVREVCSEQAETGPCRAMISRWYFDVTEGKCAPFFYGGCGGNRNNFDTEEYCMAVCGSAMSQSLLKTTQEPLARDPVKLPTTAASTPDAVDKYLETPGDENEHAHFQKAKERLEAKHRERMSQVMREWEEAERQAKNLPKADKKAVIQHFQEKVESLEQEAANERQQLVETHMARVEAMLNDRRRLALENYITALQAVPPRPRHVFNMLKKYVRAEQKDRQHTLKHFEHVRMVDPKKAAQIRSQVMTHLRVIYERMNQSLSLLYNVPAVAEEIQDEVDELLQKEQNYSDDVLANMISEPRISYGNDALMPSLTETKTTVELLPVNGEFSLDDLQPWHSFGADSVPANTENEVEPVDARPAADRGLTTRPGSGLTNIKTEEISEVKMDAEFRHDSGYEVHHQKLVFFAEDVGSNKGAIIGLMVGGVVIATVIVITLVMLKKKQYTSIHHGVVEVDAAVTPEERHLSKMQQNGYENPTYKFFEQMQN", "test": "Induction of HFIP-pretreated amyloid beta (1 to 42) (unknown origin) disaggregation after 1 hr by transmission electron microscopic method"}, "[17]": {"target": "Amyloid-beta precursor protein (Homo sapiens) (UniProt P05067)", "test": "Induction of HFIP-pretreated amyloid beta (1 to 42) (unknown origin) disaggregation after 48 hrs by silver staining-based SDS-PAGE analysis", "in_short": "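Aβ aggregates were incubated with compound for 48 h, with congo red as positive control. Size distribution (monomer, dimer, trimer, high-molecular-weight species) was analysed by SDS-PAGE with silver staining at the start and at the end of incubation.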"}, "[18]": {"test": "Ratio of AUC in ICR mouse brain to AUC in ICR mouse plasma at 10 mg/kg, po measured at 9 hrs", "format": "ADME, organism-based", "details": "read-out: Ratio AUC", "in_short": "as §4"}, "Mus musculus [19]": {"test_system": "Mus musculus", "test": "Antiamyloidogenic activity in double APP/PS1 transgenic Alzheimer's disease mouse model assessed as amyloid beta (1 to 42) levels in brain at 100 mg/kg, po qd administered for 8 weeks by sandwich ELISA relative to control", "format": "functional", "in_short": "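APP/PS1 mice, 29 weeks old, were dosed orally once daily for eight weeks at 30 or 100 mg/kg, with a vehicle group. Brain tissue was homogenized and amyloid fibrils were solubilized to monomers. Aβ1-40 and Aβ1-42 were then quantified by immunoassay with antibodies specific to monomeric Aβ.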"}, "[20]": {"test": "Cmax in mouse at 10 mg/kg, po", "format": "ADME, organism-based", "parameters": "dose 10 mg/kg, route oral", "details": "in vivo", "in_short": "as §1"}},
  "note": "pIC50: −log10 of the molar value. Active and inactive are the calls of the source. No cut-off for these calls is given here.",
  "data": [
    {"smiles": "COCCCc1ccc2oc(-c3ccc(OC)c(OC)c3)cc2c1", "values": [
      {"measurement": "bioavailability", "setting": "[1]", "value": 51.9, "unit": "%"},
      {"measurement": "Vdss", "setting": "Rhesus monkey", "value": 3.8, "unit": "L/kg"},
      {"measurement": "Tmax", "setting": "[2]", "value": 0.7, "unit": "h"},
      {"measurement": "half-life", "setting": "[3]", "value": 1.6, "unit": "h"},
      {"measurement": "Activity", "setting": "Mus musculus [4]", "value": 63.93, "unit": "%"},
      {"measurement": "bioavailability", "setting": "[5]", "value": 51, "unit": "%"},
      {"measurement": "t1/2", "setting": "[6]", "value": 3.8, "unit": "h"},
      {"measurement": "Vdss", "setting": "Mus musculus [7]", "value": 2.5, "unit": "L/kg"},
      {"measurement": "clearance", "setting": "[8]", "value": 33, "unit": "mL/min/kg"},
      {"measurement": "t1/2", "setting": "[9]", "value": 5.87, "unit": "h"},
      {"measurement": "Kp at 1 h", "setting": "[10]", "value": 1.5},
      {"measurement": "Activity", "setting": "Mus musculus [11]", "value": 71.22, "unit": "%"},
      {"measurement": "Kp at 3 h", "setting": "[12]", "value": 1.2},
      {"measurement": "pIC50", "setting": "Cytochrome P450 1A2", "value": "< 4.30"},
      {"measurement": "Vdss", "setting": "Rattus norvegicus", "value": 10, "unit": "L/kg"},
      {"measurement": "Activity", "setting": "Mus musculus [13]", "value": "Non-Toxic"},
      {"measurement": "pIC50", "setting": "Cytochrome P450 2C19", "value": "< 4.30"},
      {"measurement": "bioavailability", "setting": "[14]", "value": 83.3, "unit": "%"},
      {"measurement": "Cmax", "setting": "[15]", "value": 1700, "unit": "ng/mL"},
      {"measurement": "Activity", "setting": "[16]", "value": "Active"},
      {"measurement": "Activity", "setting": "[17]", "value": "Active"},
      {"measurement": "Kp at 9 h", "setting": "[18]", "value": 1.4},
      {"measurement": "Activity", "setting": "Mus musculus [19]", "value": 70, "unit": "%"},
      {"measurement": "Cmax", "setting": "[20]", "value": 660, "unit": "ng/mL"}
    ]}
  ]
}
